The target of the assay is T1, Gonadotropin-releasing hormone receptor (Homo sapiens, UniProt P30968).
T1 sequence (P30968 whole entry): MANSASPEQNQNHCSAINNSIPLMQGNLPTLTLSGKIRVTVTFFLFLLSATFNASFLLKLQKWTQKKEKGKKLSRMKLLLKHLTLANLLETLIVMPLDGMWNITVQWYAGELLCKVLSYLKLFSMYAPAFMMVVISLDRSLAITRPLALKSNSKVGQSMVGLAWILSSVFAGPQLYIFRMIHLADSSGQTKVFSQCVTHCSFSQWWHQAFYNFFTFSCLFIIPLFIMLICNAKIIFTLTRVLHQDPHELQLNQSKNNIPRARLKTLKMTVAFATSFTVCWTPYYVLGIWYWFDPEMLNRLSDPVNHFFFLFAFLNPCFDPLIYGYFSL
In words: Competitive antagonism of GnRH-induced response in the reporter gene assay. The essentials: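 Same HEK293 human GnRH receptor luciferase reporter cells. Seven-point GnRH curve (10 µM to 10 pM final) run in duplicate without or with four to five increasing compound concentrations (10 min preincubation, 37 °C), then 5 h and luminescence. GnRH EC50 at each level by four-parameter logistic fit, giving pA2; mean of two determinations in duplicate.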

*1 amine or outer side, *2 acyl side, *3 side chain or, on linkers, in order; H or OH if unused. Where a SMILES comes first, the peptide text is derived from it. [ ]: non-standard residue; d: D form. Phe(4-NH(5-NH2triazol-3-yl)) = Nc1nc(Nc2ccc(C[C@H](N)C(=O)O)cc2)n[nH]1; X1 = Nc1nc(Nc2ccc(C[C@@H](N[*:1])C(=O)[*:2])cc2)n[nH]1; dPhe(4-Cl) = N[C@H](Cc1ccc(Cl)cc1)C(=O)O; d2Nal = N[C@H](Cc1ccc2ccccc2c1)C(=O)O; Lys(iPr) = CC(C)NCCCC[C@H](N)C(=O)O; d3Pal = N[C@H](Cc1cccnc1)C(=O)O

In general, Kd refers to the free concentration of one partner at which half of the binding sites on the other are occupied at equilibrium, for simple one-to-one binding. Read a high Kd as weaker binding.

In turn, `CC(=O)N[C@H](Cc1ccc2ccccc2c1)C(=O)N[C@H](Cc1ccc(Cl)cc1)C(=O)N[C@H](Cc1cccnc1)C(=O)N[C@@H](CO)C(=O)N[C@@H](Cc1ccc(Nc2n[nH]c(N)n2)cc1)C(=O)N[C@H](Cc1ccc(Nc2n[nH]c(N)n2)cc1)C(=O)N[C@@H](CC(C)C)C(=O)N[C@@H](CCCCNC(C)C)C(=O)N1CCC[C@H]1C(=O)N[C@H](C)C(N)=O` [Ac-D-Nal-[D-(pCl)Phe]-D-Pal-Ser-[Aph(Atz)]-D-[Aph(Atz)]-Leu-ILys-Pro-DAla-NH2] (Ac-[d2Nal][dPhe(4-Cl)][d3Pal]S[Phe(4-NH(5-NH2triazol-3-yl))][X1]L[Lys(iPr)]P[dA]-NH2) came in with a Kd of 1.58 nM.

As for `CC(=O)Nc1ccc(C[C@@H](NC(=O)[C@H](Cc2ccc(NC(=O)C3CNC(=O)N3)cc2)NC(=O)[C@H](CO)NC(=O)[C@@H](Cc2cccnc2)NC(=O)[C@@H](Cc2ccc(Cl)cc2)NC(=O)[C@@H](Cc2ccc3ccccc3c2)NC(C)=O)C(=O)N[C@@H](CC(C)C)C(=O)N[C@@H](CCCCNC(C)C)C(=O)N2CCC[C@H]2C(=O)N[C@H](C)C(N)=O)cc1` (stereo partly drawn) [Ac-D-Nal-[D-(pCl)Phe]-D-Pal-Ser-[Aph(Imz)]-D-[Aph(Ac)]-Leu-ILys-Pro-DAla-NH2], binding was put at a Kd of 0.631 nM. Against the preceding compound, the Kd is about 2.5-fold lower.

(Values after BindingDB's records for doi:10.1021/jm0003900 (Ferring Research Institute, 2001).)
